Laboratory results from ChEMBL document CHEMBL4014272, “Design, synthesis, biological evaluation, molecular docking and QSAR studies of 2,4-dimethylacridones as anticancer agents” (Eur J Med Chem, 2017).
pIC50: −log10 of the molar value.

How the values were obtained:
MCF7 = test: Growth inhibition of human MCF7 cells after 48 hrs by SRB assay; format: functional, cell-based; settings: MCF7, 48 h
Procedure, shortened: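 MCF-7 cells in RPMI 1640 with glutamine and 10% fetal calf serum, 37 °C, 5% CO2. Log-phase cells plated, attached 24 h, then exposed to varying compound concentrations for 48 h; ethanol vehicle controls. Survival by SRB, absorbance 540 nm versus control; each dilution in triplicate, IC50 from mean of triplicates.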

NCI/ADR-RES = test: Growth inhibition of human MCF7/ADR cells after 48 hrs by SRB assay; format: functional, cell-based
Procedure, shortened: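 Doxorubicin-selected MCF-7/ADR cells maintained under doxorubicin, grown in RPMI 1640 with glutamine and 10% fetal calf serum, 37 °C, 5% CO2. Log-phase cells plated, attached 24 h, exposed to varying compound concentrations for 48 h; ethanol vehicle controls. Survival by SRB absorbance versus control; triplicate readings averaged for IC50.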

[1] = molecular target: ATP-dependent translocase ABCB1 (Homo sapiens, UniProt P08183); test: Inhibition of ABCB1 in human MCF7/ADR cells assessed as potentiation of vinblastine-induced cytotoxicity at IC10 after 7 days by SRB assay relative to vinblastine alone; format: cell-based; settings: 168 h
Chain of ATP-dependent translocase ABCB1 (P08183 whole entry): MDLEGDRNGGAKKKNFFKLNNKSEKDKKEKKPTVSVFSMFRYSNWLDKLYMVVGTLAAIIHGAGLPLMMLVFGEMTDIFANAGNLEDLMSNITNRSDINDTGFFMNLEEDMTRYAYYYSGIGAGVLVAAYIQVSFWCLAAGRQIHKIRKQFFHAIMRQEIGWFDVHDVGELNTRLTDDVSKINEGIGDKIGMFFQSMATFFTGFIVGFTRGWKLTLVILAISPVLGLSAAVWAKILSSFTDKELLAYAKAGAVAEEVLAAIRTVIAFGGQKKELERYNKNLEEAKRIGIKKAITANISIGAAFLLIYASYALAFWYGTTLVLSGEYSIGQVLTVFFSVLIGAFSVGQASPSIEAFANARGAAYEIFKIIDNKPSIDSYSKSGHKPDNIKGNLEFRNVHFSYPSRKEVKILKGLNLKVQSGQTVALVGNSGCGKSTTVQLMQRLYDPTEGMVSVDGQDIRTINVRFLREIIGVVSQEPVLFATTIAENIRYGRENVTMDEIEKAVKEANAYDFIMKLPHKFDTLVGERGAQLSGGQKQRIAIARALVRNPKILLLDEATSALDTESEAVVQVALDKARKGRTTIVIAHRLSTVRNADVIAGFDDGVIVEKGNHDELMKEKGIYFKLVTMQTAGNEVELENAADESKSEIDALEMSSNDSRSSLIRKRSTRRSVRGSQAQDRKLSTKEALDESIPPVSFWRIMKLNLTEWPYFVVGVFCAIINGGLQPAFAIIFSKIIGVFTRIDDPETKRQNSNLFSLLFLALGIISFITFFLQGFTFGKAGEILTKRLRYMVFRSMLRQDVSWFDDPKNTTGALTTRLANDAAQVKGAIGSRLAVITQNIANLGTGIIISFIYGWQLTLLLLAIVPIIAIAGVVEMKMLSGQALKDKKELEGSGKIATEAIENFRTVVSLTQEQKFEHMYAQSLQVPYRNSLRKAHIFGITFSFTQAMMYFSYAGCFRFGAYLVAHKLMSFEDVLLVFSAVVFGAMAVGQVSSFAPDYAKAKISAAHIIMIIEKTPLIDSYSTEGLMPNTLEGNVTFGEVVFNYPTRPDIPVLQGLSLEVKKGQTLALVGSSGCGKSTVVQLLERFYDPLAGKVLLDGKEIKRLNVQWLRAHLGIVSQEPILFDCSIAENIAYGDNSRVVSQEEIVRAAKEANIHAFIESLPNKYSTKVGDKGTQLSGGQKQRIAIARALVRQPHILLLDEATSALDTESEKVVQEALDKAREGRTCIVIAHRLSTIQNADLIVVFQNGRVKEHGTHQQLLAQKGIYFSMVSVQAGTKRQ
Procedure, shortened: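 Doxorubicin-maintained MCF-7/ADR cells given vinblastine (0-100 nM, continuous 7 days per results text; methods state 0-15 nM for 48 h) alone or with modulator at its IC10. Survival by SRB versus ethanol vehicle control; vinblastine IC50 with modulator compared to vinblastine alone; triplicates averaged.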

ABCB1 (P-glycoprotein) = ABCB1 (P-glycoprotein) (Homo sapiens, UniProt P08183); test: Displacement of [3H]-azidopine from ABCB1 in human KBV1 cell membranes at IC50 incubated for 20 mins in dark followed by irradiation of UV-light measured after 20 mins by SDS-PAGE based autoradiography relative to control; settings: probe [3H]-azidopine
Chain of ABCB1 (P-glycoprotein) (P08183 whole entry): as above

SMILES	pIC50 (MCF7)	pIC50 (NCI/ADR-RES)	fold change (FC) [1]	inhibition at 20 min (ABCB1 (P-glycoprotein))	inhibition (INH) [1]
Cc1cc(C)c2c(c1)c(=O)c1ccccc1n2CCCN1CCCCC1	4.24	4.21	7.17	34%	–
Cc1cc(C)c2c(c1)c(=O)c1ccccc1n2CCCCN1CCOCC1	4.70	4.66	–	36%	Active
CC[C@]1(O)C[C@@H]2CN(CCc3c([nH]c4ccccc34)[C@@](C(=O)OC)(c3cc4c(cc3OC)N(C)[C@H]3[C@@](O)(C(=O)OC)[C@H](OC(C)=O)[C@]5(CC)C=CCN6CC[C@]43[C@@H]65)C2)C1 [VINBLASTINE]	8.49 to 8.52	7.16 to 7.97	–	–	–
Cc1cc(C)c2c(c1)c(=O)c1ccccc1n2CCCN1CCN(C)CC1	4.30	4.27	4.75	46%	–
CCN(CC)CCCCn1c2ccccc2c(=O)c2cc(C)cc(C)c21	5.08	5.04	–	54%	Active
CCN(CC)CCCn1c2ccccc2c(=O)c2cc(C)cc(C)c21	4.54	4.47	10.48	36%	–
COc1cccc2c1C(=O)c1c(O)c3c(c(O)c1C2=O)C[C@@](O)(C(C)=O)C[C@@H]3O[C@H]1C[C@H](N)[C@H](O)[C@H](C)O1 [DAUNORUBICIN]	–	5.15	–	–	–
Cc1cc(C)c2c(c1)c(=O)c1ccccc1n2CCCCl	–	–	–	28%	–
Cc1cc(C)c2c(c1)c(=O)c1ccccc1n2CCCN1CCN(CCO)CC1	4.92	4.82	16.74	52%	–
Cc1cc(C)c2c(c1)c(=O)c1ccccc1n2CCCCN(CCO)CCO	5.40	5.28	–	55%	Active
COc1ccc(CCN(C)CCCC(C#N)(c2ccc(OC)c(OC)c2)C(C)C)cc1OC (stereo unspecified) [VERAPAMIL]	–	–	–	61%	–
Cc1cc(C)c2c(c1)c(=O)c1ccccc1n2CCCCN1CCN(C)CC1	4.84	4.79	–	43%	–
Cc1cc(C)c2[nH]c3ccccc3c(=O)c2c1	4.10	4.09	1.4	33%	–
Cc1cc(C)c2c(c1)c(=O)c1ccccc1n2CCCCN1CCCCC1	4.52	4.44	–	42%	–
Cc1cc(C)c2c(c1)c(=O)c1ccccc1n2CCCCCl	–	–	–	36%	–
Cc1cc(C)c2c(c1)c(=O)c1ccccc1n2CCCN(CCO)CCO	4.72	4.64	9.7	40%	–
Cc1cc(C)c2c(c1)c(=O)c1ccccc1n2CCCN1CCOCC1	4.23	4.19	6.4	26%	–
Cc1cc(C)c2c(c1)c(=O)c1ccccc1n2CCCCN1CCN(CCO)CC1	5.70	5.59	–	58%	Active
